Compound activity deposited in PubChem by Johns Hopkins Ion Channel Center.
TRPC6 act: activates the mouse TRPC6 cation channel | HEK293-TRPC6 membrane potential dye fluorescence; hits give high values | AID 2550 | B-score at 10 µM | 310,000 tested, 0.13% active | Q61143;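 active means B-score of the integrated fluorescence ratio above library mean plus 3 SD, and starting fluorescence ratio within library mean plus 5 SD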;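 further: higher score means more depolarization so channel activation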
Target sequence (Q61143 whole entry, looked up): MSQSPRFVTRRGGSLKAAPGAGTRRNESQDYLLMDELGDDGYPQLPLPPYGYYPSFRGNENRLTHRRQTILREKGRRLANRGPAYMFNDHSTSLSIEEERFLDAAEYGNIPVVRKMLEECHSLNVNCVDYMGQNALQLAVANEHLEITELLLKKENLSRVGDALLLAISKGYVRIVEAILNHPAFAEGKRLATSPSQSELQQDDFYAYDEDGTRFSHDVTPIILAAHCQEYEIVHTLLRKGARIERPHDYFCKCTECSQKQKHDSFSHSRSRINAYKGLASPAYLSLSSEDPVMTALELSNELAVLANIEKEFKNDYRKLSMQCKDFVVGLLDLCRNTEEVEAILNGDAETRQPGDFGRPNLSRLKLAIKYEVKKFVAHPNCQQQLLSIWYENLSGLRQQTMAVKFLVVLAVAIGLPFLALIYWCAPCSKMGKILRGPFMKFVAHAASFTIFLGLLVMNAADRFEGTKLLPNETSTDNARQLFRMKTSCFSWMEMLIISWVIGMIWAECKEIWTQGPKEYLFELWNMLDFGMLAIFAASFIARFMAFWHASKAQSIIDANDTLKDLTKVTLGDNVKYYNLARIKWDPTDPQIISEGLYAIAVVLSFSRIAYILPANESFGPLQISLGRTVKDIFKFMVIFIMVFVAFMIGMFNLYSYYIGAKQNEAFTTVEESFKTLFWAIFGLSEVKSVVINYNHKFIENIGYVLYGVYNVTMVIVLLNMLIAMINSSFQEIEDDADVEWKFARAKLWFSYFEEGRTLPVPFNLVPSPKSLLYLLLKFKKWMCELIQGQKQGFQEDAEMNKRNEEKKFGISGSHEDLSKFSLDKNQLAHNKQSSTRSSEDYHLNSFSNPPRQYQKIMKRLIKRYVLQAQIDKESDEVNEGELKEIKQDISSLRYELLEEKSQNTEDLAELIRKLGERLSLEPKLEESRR
TRPC4 PAM: TRPC4 (mouse) allosteric potentiation. Q9QUQ5. 310,000 tested, 0.42% active. HEK293 TRPC4beta/mu-opioid, DAMGO EC20, Fluo-4 Ca2+ flux; hits give high values. B-score at 10 µM;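 active means B-score of calcium response area above 5 SD of library B-scores, with initial fluorescence ratio within 5 SD of library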
TRPC4 agonist: activators of mouse TRPC4 channel | Q9QUQ5 | HEK293 TRPC4beta/mu-opioid, Fluo4 calcium fluorescence; hits give high values | B-score at 10 µM | 310,000 tested, 0.49% active;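 active means B-score above 5 SD of library B-scores, and initial fluorescence ratio not above library mean plus 5 SD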;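 further: positive B-score marks a calcium rise read as TRPC4 activation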
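Material: HEK293 stable line with TRPC4beta plus mu-opioid receptor; technique: Fluo4 calcium-sensitive dye fluorescence, kinetic, 1 Hz baseline; timing: Fluo4 dye loading 45 min at room temperature, 110 s recording; controls: assay buffer as low control, maximal DAMGO as high control; read-out: integrated baseline-normalised fluorescence ratio, converted to per-well B score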
TRPC4 inh: blocks the mouse TRPC4 cation channel; HEK293 TRPC4beta/mu-opioid, DAMGO-evoked Fluo4 calcium flux; hits give low values; B-score at 10 µM; 300,000 tested, 0.39% active;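 active means B-score over 3 SD under the library average, no early fluorescence shift, positive overall ratio signal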
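material = TRPC4beta/mu-opioid receptor HEK293 cell line | probe or stimulus = sequential submaximal and maximal DAMGO stimulation | compound dosing = one concentration per compound | measured by = Fluo4 Ca2+ flux fluorescence | evaluation = integrated fluorescence ratio relative to baseline, converted to per-well B score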
TRPC6 inh: mouse TRPC6 channel inhibition | Q61143 | HEK293-TRPC6, membrane potential dye, ACh-evoked depolarization; hits give low values | B-score at 10 µM | 310,000 tested, 1.1% active;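 active means B-score under library mean minus 3 SD, initial fluorescence not abnormally high, positive integrated signal ratio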;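 further: B-score derived from integrated fluorescence ratio over the kinetic read; more negative B-score means stronger inhibition of depolarization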
TRPC4 sel inh 2: second check of whether TRPC6 inhibitors also affect mouse TRPC4 | shares compounds with TRPC6 inh | HEK293 TRPC4/MOR, membrane potential dye fluorescence; channel activated by saturating DAMGO dose | inhibition, % at 10 µM | 920 tested, 42% active | AID 2776;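 active means compounds whose fluorescence signal differed from control wells by over 3 SD, either direction, in both duplicate plates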
TRPC4 spec: tests whether TRPC6 inhibitors also affect mouse TRPC4; shares compounds with TRPC6 inh; HEK293 TRPC4/mu-opioid, membrane potential fluorescence; activity change, negative = inhibition, % at 10 µM; 920 tested, 61% active; AID 2777;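 active means rise or fall in signal beyond 3 SD of buffer-only wells in both replicate plates, either sign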;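 further: integrated kinetic ratio of fluorescence range over baseline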
HEK293 MPD ctr 2-1: second counter-screen for TRPC6 inhibitors: parental HEK293 cells; 920 tested, 31% active; shares compounds with TRPC6 inh; parental HEK293 membrane potential dye fluorescence; maximal acetylcholine challenge after compound addition; signal change vs control, % at 10 µM;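 active means membrane potential signal moving either way by over 3 SD of the maximum-effect control, in both duplicate plates, meaning non-specific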
HEK293 MPD ctr-1: checks TRPC6 inhibitor effects in parental HEK293 cells | parental HEK293 membrane potential dye fluorescence | 920 tested, 60% active | shares compounds with TRPC6 inh | membrane potential signal change, % at 10 µM;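 active means membrane potential signal shifting up or down by more than 3 SD of buffer-only wells, on both duplicate plates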
HEK293 MPD ctr-2: checks TRPC6 modulator effects in parental HEK293 cells; membrane potential signal change, % at 10 µM; membrane potential dye fluorescence; AID 488924; 2,400 tested, 51% active; shares compounds with TRPC6 inh;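 active means membrane potential signal moves up or down beyond 5 SD from buffer-only wells, on both duplicate plates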
HEK293 MPD ctr 2-2: second counter-screen for TRPC6 modulators: effect in parental HEK293 cells. AID 488926. shares compounds with TRPC6 inh. 2,400 tested, 14% active. inhibition, % at 10 µM. membrane potential dye fluorescence; after compound, maximal acetylcholine stimulation;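 active means membrane potential signal drops by more than 5 SD from the mean control signal, in both duplicate plates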
TRPC4/MOR mod: tests whether TRPC6 modulators also affect mouse TRPC4 | 2,400 tested, 69% active | percent change from control (negative = decrease, positive = increase), % at 10 µM | HEK293 TRPC4/mu-opioid, membrane potential fluorescence | AID 488927 | shares compounds with TRPC6 inh;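 active means membrane potential signal moved up or down beyond 5 SD of buffer control wells, in both duplicate plates, actives on both sides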
TRPC4/MOR inh 2: second check of whether TRPC6 modulators also affect mouse TRPC4 | shares compounds with TRPC6 inh | HEK293 TRPC4/mu-opioid, membrane potential dye fluorescence; stimulated with maximal-effect DAMGO | inhibition, % at 10 µM | 2,400 tested, 55% active | AID 488928;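 active means drop in membrane potential signal beyond 5 SD of the control wells in both duplicate plates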;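 further: TRPC4 counter screen for TRPC6 hits run under conditions tuned for TRPC6 not TRPC4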
TRPC6 inh conf: mouse TRPC6 inhibitor confirmation; shares compounds with TRPC6 inh; 3,300 tested, 43% active; AID 488960; HEK293-TRPC6, membrane potential dye, ACh-evoked depolarization; inhibition, % at 10 µM;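 active means fluorescence ratio falls more than 5 SD below the full-stimulation control mean, in both duplicate runs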;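 further: integrated fluorescence ratio of peak minus minimum over baseline after agonist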
TRPC6 act conf: confirmation of mouse TRPC6 activators. 2,800 tested, 11% active. activation, % at 10 µM. shares compounds with TRPC6 inh. HEK293-TRPC6 membrane potential dye fluorescence, FDSS;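 active means ratio signal rise beyond 5 SD above unstimulated control wells' mean, seen in both duplicate runs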
Each line names hits and unclear results; the compound was inactive in the other large screens (follow-up assays come after a bar, where shown). Hits are enriched below; roughly 2.3% of the tested compounds scored in any of these assays.

O=C(COc1ccccc1)NC1CCCN(Cc2ccccc2F)C1 (stereo unspecified)	none
COC(=O)CSc1nc(-c2ccc(F)cc2)cc(C(F)(F)F)n1	none
CCN(CC)CCCN(C(=O)c1ccccc1C)c1nc(-c2ccc(OC)cc2)cs1	none
CCCCCCCCOC(=O)C[N+](C)(C)C/C=C(/C)Cl	TRPC6 inh -7.6 | TRPC4 sel inh 2 inactive | TRPC4 spec 0.1% | HEK293 MPD ctr 2-1 inactive | HEK293 MPD ctr-1 2.3% | TRPC6 inh conf 61% | TRPC6 act conf inactive
Cc1nn(C)c(C(=O)N/N=C/c2ccc(C(F)(F)F)cc2)c1[N+](=O)[O-]	TRPC6 inh -5.78 | HEK293 MPD ctr-2 inactive | HEK293 MPD ctr 2-2 inactive | TRPC4/MOR mod -13.5% | TRPC4/MOR inh 2 inactive | TRPC6 inh conf inactive | TRPC6 act conf inactive
Cc1cc(N2CCOCC2)c2c(N)cc(C)c(C)c2n1	TRPC6 inh -10.7 | HEK293 MPD ctr-2 -357.0% | HEK293 MPD ctr 2-2 87.0% | TRPC4/MOR mod -54.5% | TRPC4/MOR inh 2 54.0% | TRPC6 inh conf 58.5% | TRPC6 act conf inactive
O=C(COc1ccc(Br)cc1CO)Nc1ccc(F)cc1	none
CCN(CC)CCC(O)(c1ccccc1)C1CCCCC1 (stereo unspecified)	none
Cc1cccn2c(=O)c3cc(C(=O)NCC4CCCO4)c(=N)n(CC4CCCO4)c3nc12 (stereo unspecified)	none
CN1CCN(c2nc3c(c(=O)[nH]c(=O)n3C)n2CCCSc2ncccn2)CC1	TRPC6 inh -5.9 | HEK293 MPD ctr-2 -166.0% | HEK293 MPD ctr 2-2 inactive | TRPC4/MOR mod -30.0% | TRPC4/MOR inh 2 inactive | TRPC6 inh conf inactive | TRPC6 act conf inactive
Cc1cc(C(=O)O)c(CCCN)s1	none
CN(C)CC/C=C1/c2ccccc2Sc2ccc(Cl)cc21	TRPC6 inh -5.3 | HEK293 MPD ctr-2 inactive | HEK293 MPD ctr 2-2 inactive | TRPC4/MOR mod 9.0% | TRPC4/MOR inh 2 54% | TRPC6 inh conf 48% | TRPC6 act conf inactive
Cc1nc2ncnn2c(N2CCN(c3cccc(C(F)(F)F)c3)CC2)c1C	TRPC6 act 12.6 | HEK293 MPD ctr-2 338.5% | HEK293 MPD ctr 2-2 inactive | TRPC4/MOR mod 65.0% | TRPC4/MOR inh 2 inactive | TRPC6 inh conf inactive | TRPC6 act conf 129.5%
COc1cc(/C=N/Nc2nc(N3CCCC3)nc(N3CCCC3)n2)ccc1OCc1ccccc1F	TRPC6 inh -7.4 | TRPC4 sel inh 2 inactive | TRPC4 spec -14% | HEK293 MPD ctr 2-1 inactive | HEK293 MPD ctr-1 inactive | TRPC6 inh conf inactive | TRPC6 act conf inactive
Cc1cccc(C)c1NC(=O)c1cccnc1	TRPC6 inh -6.3 | HEK293 MPD ctr-2 inactive | HEK293 MPD ctr 2-2 inactive | TRPC4/MOR mod inactive | TRPC4/MOR inh 2 inactive | TRPC6 inh conf inactive | TRPC6 act conf inactive
O=C(CNC(=O)C1CCCCC1)Nc1ccccc1	none
CCCCn1cnc2sc3c(c2c1=N)CCCC3	TRPC6 inh -7.11 | TRPC4 sel inh 2 62.0% | TRPC4 spec -17.4% | HEK293 MPD ctr 2-1 inactive | HEK293 MPD ctr-1 -228.5% | TRPC6 inh conf inactive | TRPC6 act conf inactive
CCCCNC(=O)CCC(=O)Nc1ccc2nc(N3CCOCC3)cc(C)c2c1	none
Cc1ccc(S(=O)(=O)O/N=C2/CCCc3occc32)cc1	none
O=c1c2sccc2n(Cc2cc(=O)n3ccccc3n2)c(=O)n1-c1ccccc1	none
O=C1S/C(=C\c2ccc(N3CCOCC3)o2)C(=O)N1c1ccccc1	none
CCc1cc(=O)oc2cc(C)cc(OCC(=O)NCCCn3ccnc3)c12	none
CCOC(=O)CNC(=S)N(Cc1ccco1)Cc1ccccc1Cl	TRPC6 inh -5.78 | HEK293 MPD ctr-2 inactive | HEK293 MPD ctr 2-2 inactive | TRPC4/MOR mod 11.5% | TRPC4/MOR inh 2 inactive | TRPC6 inh conf inactive | TRPC6 act conf inactive
O=C(NCCN1CCOCC1)c1sc2cc(Cl)ccc2c1Cl	none
COC(=O)c1ccc(C(=O)OC)c(NC(=O)CN2CCN(c3ccccc3OC)CC2)c1	none
O=C(Cn1cnc2c(nnn2-c2ccccc2)c1=O)N1CCCc2ccccc21	none
COc1cc(Br)cc2cc(C(=O)OC3CCN(C)CC3)c(=O)oc12	TRPC6 inh -12 | TRPC4 sel inh 2 72% | TRPC4 spec -25% | HEK293 MPD ctr 2-1 inactive | HEK293 MPD ctr-1 -472% | TRPC6 inh conf inactive | TRPC6 act conf inactive
COc1ccc(-c2coc3cc(OC)cc(O)c3c2=O)cc1	TRPC6 inh -8.63 | HEK293 MPD ctr-2 inactive | HEK293 MPD ctr 2-2 inactive | TRPC4/MOR mod inactive | TRPC4/MOR inh 2 inactive | TRPC6 inh conf inactive | TRPC6 act conf inactive
COc1ccc(-c2csc(N(CCCN(C)C)C(=O)c3ccc(C)cc3)n2)cc1	TRPC6 inh -6.49 | HEK293 MPD ctr-2 inactive | HEK293 MPD ctr 2-2 inactive | TRPC4/MOR mod inactive | TRPC4/MOR inh 2 81.5% | TRPC6 inh conf 56.0% | TRPC6 act conf inactive
CC(=O)NC(CC(=O)NCc1ccncc1)c1ccccc1 (stereo unspecified)	none
